Experimental data reported in ChEMBL document CHEMBL5724801, “EUbOPEN Chemogenomics Library - Multiplex” (2024).
“And” between values parts separate entries of the source, which are not always exact repeats. Equal values may be shown once.

Test system: U2OS
Test: Multiplex assay against U2OS
Format: toxicity, cell-based
Details: human
How it was run: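 Per cents of healthy-nucleus cells form the tubulin, mitochondrial-mass and membrane-permeability phenotype values. Live cells were stained at seeding with Hoechst33342, BioTracker Green Microtubule Cytoskeleton Dye, MitoTracker Red and Annexin V Alexa Fluor 680. After compound addition they were imaged on a CQ1 microscope at 37°C and 5% CO2, and CellPathfinder machine-learning gating split them into Hoechst high-intensity objects or normal cells, normal cells into healthy, pyknosed or fragmented nuclei, and pyknosed cells into mitotic or apoptotic.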

[1] = 12 h, 1 µM, compound concentration 1 uM
[2] = 12 h, 10 µM, compound concentration 10 uM
[3] = 24 h, 1 µM, compound concentration 1 uM
[4] = 24 h, 10 µM, compound concentration 10 uM
[5] = 48 h, 1 µM, compound concentration 1 uM
[6] = 48 h, 10 µM, compound concentration 10 uM

## CC(N)C1CCC(C(=O)Nc2ccncc2)CC1 (configuration not stated)
[1]
  Population Apoptotic (%): 33.33% and 18.75%
  Population Fragmented Nuclei (%): 1.02% and 1.57%
  Population Healthy Nuclei (%): 90.39% and 81.68%
  Population Hoechst High Intensity Objects (%): 0%
  Population Membrane Permeable-Phenotype (%): 0.68% and 1.28%
  Population Mitochondria Different-Phenotype (%): 0.68% and 3.21%
  Population Mitotic Cells (%): 66.67% and 81.25%
  Population Normal (%): 100%
  Population Pyknosed Nuclei (%): 8.59% and 16.75%
  Population Tubulin-Different-Phenotype (%): 0.23% and 0.64%
  Total Cell Count: 489 and 191
[2]
  Population Apoptotic (%): 31.03% and 27.78%
  Population Fragmented Nuclei (%): 0.73% and 1.2%
  Population Healthy Nuclei (%): 92.2% and 87.95%
  Population Hoechst High Intensity Objects (%): 0%
  Population Membrane Permeable-Phenotype (%): 1.32% and 1.37%
  Population Mitochondria Different-Phenotype (%): 0% and 11.64%
  Population Mitotic Cells (%): 68.97% and 72.22%
  Population Normal (%): 100%
  Population Pyknosed Nuclei (%): 7.07% and 10.84%
  Population Tubulin-Different-Phenotype (%): 0.79% and 0.68%
  Total Cell Count: 410 and 166
[3]
  Population Apoptotic (%): 41.18% and 41.67%
  Population Fragmented Nuclei (%): 2.2% and 3.47%
  Population Healthy Nuclei (%): 90.32% and 87.26%
  Population Hoechst High Intensity Objects (%): 0%
  Population Membrane Permeable-Phenotype (%): 0.65% and 1.33%
  Population Mitochondria Different-Phenotype (%): 0.16% and 3.1%
  Population Mitotic Cells (%): 58.82% and 58.33%
  Population Normal (%): 100%
  Population Pyknosed Nuclei (%): 7.48% and 9.27%
  Population Tubulin-Different-Phenotype (%): 0.81% and 0.88%
  Total Cell Count: 682 and 259
[4]
  Population Apoptotic (%): 32.08% and 28.57%
  Population Fragmented Nuclei (%): 1.38% and 0%
  Population Healthy Nuclei (%): 89.48% and 85.29%
  Population Hoechst High Intensity Objects (%): 0%
  Population Membrane Permeable-Phenotype (%): 0.19% and 1.48%
  Population Mitochondria Different-Phenotype (%): 0.19% and 6.9%
  Population Mitotic Cells (%): 67.92% and 71.43%
  Population Normal (%): 100%
  Population Pyknosed Nuclei (%): 9.14% and 14.71%
  Population Tubulin-Different-Phenotype (%): 0.19% and 0.49%
  Total Cell Count: 580 and 238
[5]
  Population Apoptotic (%): 48.51% and 53.33%
  Population Fragmented Nuclei (%): 2.96% and 2.17%
  Population Healthy Nuclei (%): 89.37% and 88.07%
  Population Hoechst High Intensity Objects (%): 0%
  Population Membrane Permeable-Phenotype (%): 1.02% and 1.48%
  Population Mitochondria Different-Phenotype (%): 0.08% and 2.46%
  Population Mitotic Cells (%): 51.49% and 46.67%
  Population Normal (%): 100%
  Population Pyknosed Nuclei (%): 7.67% and 9.76%
  Population Tubulin-Different-Phenotype (%): 0.51% and 0.25%
  Total Cell Count: 1317 and 461
[6]
  Population Apoptotic (%): 45.33% and 46.15%
  Population Fragmented Nuclei (%): 3.3% and 1%
  Population Healthy Nuclei (%): 89.84% and 86%
  Population Hoechst High Intensity Objects (%): 0.18% and 0%
  Population Membrane Permeable-Phenotype (%): 0.82% and 1.45%
  Population Mitochondria Different-Phenotype (%): 0.1% and 4.94%
  Population Mitotic Cells (%): 54.67% and 53.85%
  Population Normal (%): 99.82% and 100%
  Population Pyknosed Nuclei (%): 6.87% and 13%
  Population Tubulin-Different-Phenotype (%): 0.1% and 0.29%
  Total Cell Count: 1094 and 400

## CCC(=N\O)/C(C)=C/c1ccc(F)cc1 [A-079]
[1]
  Population Apoptotic (%): 48.57% and 40.91%
  Population Fragmented Nuclei (%): 1.07% and 0%
  Population Healthy Nuclei (%): 91.47% and 83.94%
  Population Hoechst High Intensity Objects (%): 0%
  Population Membrane Permeable-Phenotype (%): 0.47% and 1.74%
  Population Mitochondria Different-Phenotype (%): 0% and 11.3%
  Population Mitotic Cells (%): 51.43% and 59.09%
  Population Normal (%): 100%
  Population Pyknosed Nuclei (%): 7.46% and 16.06%
  Population Tubulin-Different-Phenotype (%): 0.47% and 1.74%
[2]
  Population Apoptotic (%): 36.67% and 36.84%
  Population Fragmented Nuclei (%): 3.39% and 2.96%
  Population Healthy Nuclei (%): 88.14% and 82.96%
  Population Hoechst High Intensity Objects (%): 0%
  Population Membrane Permeable-Phenotype (%): 1.6% and 0.89%
  Population Mitochondria Different-Phenotype (%): 0% and 4.46%
  Population Mitotic Cells (%): 63.33% and 63.16%
  Population Normal (%): 100%
  Population Pyknosed Nuclei (%): 8.47% and 14.07%
  Population Tubulin-Different-Phenotype (%): 0.64% and 0.89%
  Total Cell Count: 354 and 135
[3]
  Population Apoptotic (%): 36.36% and 42.86%
  Population Fragmented Nuclei (%): 0.47% and 0.53%
  Population Healthy Nuclei (%): 90.89% and 88.24%
  Population Hoechst High Intensity Objects (%): 0%
  Population Membrane Permeable-Phenotype (%): 0.86% and 1.82%
  Population Mitochondria Different-Phenotype (%): 0% and 3.03%
  Population Mitotic Cells (%): 63.64% and 57.14%
  Population Normal (%): 100%
  Population Pyknosed Nuclei (%): 8.63% and 11.23%
  Population Tubulin-Different-Phenotype (%): 0.17% and 0.61%
[4]
  Population Apoptotic (%): 43.18% and 38.1%
  Population Fragmented Nuclei (%): 2.04% and 1.9%
  Population Healthy Nuclei (%): 88.96% and 84.81%
  Population Hoechst High Intensity Objects (%): 0%
  Population Membrane Permeable-Phenotype (%): 0.46% and 2.99%
  Population Mitochondria Different-Phenotype (%): 0% and 8.21%
  Population Mitotic Cells (%): 56.82% and 61.9%
  Population Normal (%): 100%
  Population Pyknosed Nuclei (%): 9% and 13.29%
  Population Tubulin-Different-Phenotype (%): 0.23% and 0.75%
[5]
  Population Apoptotic (%): 43.75% and 67.74%
  Population Fragmented Nuclei (%): 3.57% and 1.19%
  Population Healthy Nuclei (%): 86.9% and 89.55%
  Population Hoechst High Intensity Objects (%): 0%
  Population Membrane Permeable-Phenotype (%): 0.29% and 1.67%
  Population Mitochondria Different-Phenotype (%): 0.1% and 3%
  Population Mitotic Cells (%): 56.25% and 32.26%
  Population Normal (%): 100%
  Population Pyknosed Nuclei (%): 9.52% and 9.25%
  Population Tubulin-Different-Phenotype (%): 0.2% and 1%
[6]
  Population Apoptotic (%): 34.57% and 41.18%
  Population Fragmented Nuclei (%): 3.23% and 2.2%
  Population Healthy Nuclei (%): 88.86% and 85.35%
  Population Hoechst High Intensity Objects (%): 0%
  Population Membrane Permeable-Phenotype (%): 0.55% and 1.72%
  Population Mitochondria Different-Phenotype (%): 0.11% and 5.58%
  Population Mitotic Cells (%): 65.43% and 58.82%
  Population Normal (%): 100%
  Population Pyknosed Nuclei (%): 7.92% and 12.45%
  Population Tubulin-Different-Phenotype (%): 0.33% and 0%
